Experimental data reported in article PMC7675178 (Journal of medicinal chemistry, 2019).
Residues, ends and D or L forms follow the SMILES beside them. *: point of attachment. Cbz = O=C(OCc1ccccc1)*; Boc = CC(C)(C)OC(=O)*; OBn = c1ccc(CO*)cc1; OtBu = CC(C)(C)O*

Key:
[1] = system: Cfz-resistant RPMI8226 cells; experiment: Cell viability assay; format: cell-based, human
How it was run: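 Resistant RPMI8226 subline derived by stepwise Cfz exposure up to 80 nM over ~6 months, kept in 80 nM, then grown Cfz-free ~1 week before assay. Parental and resistant cells in RPMI1640/10% FBS, plated 10 000/well; compounds added 24 h after plating. MTS read after 72 h. IC50 by nonlinear regression; triplicates, or three independent experiments for the reference.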

H727 cells = experiment: Cell viability assay; format: cell-based
primary MM cells = experiment: Cell viability of primary MM cells; format: cell-based, human; details: 48 h; for Cytotoxic effects in primary MM samples, Btz-resistant versus PI-naïve: 10 μM, nine samples, Figure 5B,C
How it was run: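 Bone-marrow aspirates from patients; CD138+ plasma cells isolated by positive bead selection, purity checked by flow cytometry. Donors were six Btz/Cfz-naïve and eight relapsed on Btz. Plated 20 000 cells/well in IMDM with 10% FBS. Exposed to test compound (50 nM or 10 μM) for 48 h. Percentage viable cells measured by CellTiter-Glo luminescence.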

β5 subunit = details: cited from earlier work
β1i subunit = details: cited from earlier work
[2] = target: β1i/LMP2 of human 20S immunoproteasome (Homo sapiens, UniProt P28065); experiment: Enzyme kinetics assay, β1i/LMP2 activity of purified human 20S immunoproteasome; format: biochemical; details: 20S purified immunoproteasome, Figure 7
How it was run: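 Purified human 20S immunoproteasome in pH 8.0 Tris-HCl buffer (0.5 mM EDTA, 0.035% SDS), incubated 1 h with graded inhibitor concentrations. LMP2 activity measured with Ac-PAL-AMC (100 μM final) by AMC fluorescence (360/460 nm) every minute for 1 h. Linear-regression initial rates normalized to vehicle control; IC50 by nonlinear fit.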

[3] = system: proteasome chymotrypsin-like (CT-L, β5/β5i) activity; format: biochemical, human; details: RPMI8226 cell lysate, Figure 7
How it was run: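 RPMI 8226 lysate in 20 mM Tris-HCl, 0.5 mM EDTA, 0.035% SDS, pH 8.0, preincubated 1 h with a range of inhibitor concentrations. Suc-LLVY-AMC added at 100 μM final. AMC fluorescence (ex 360/em 460 nm) read each minute for 1 h. Initial slopes normalized to vehicle wells; IC50 from nonlinear regression.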

[4] = in vivo; cited from earlier work
[5] = In vitro metabolic stability in rat liver homogenates; format: in vitro ADME; details: 1 μM, 5, 10 and 20 min, 37 °C, Figure 8B
How it was run: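 Livers from 8-week-old male Sprague-Dawley rats, PBS-washed and homogenized in five-fold volume PBS (pH 7.4) per gram. Homogenate prewarmed to 37 °C, spiked to 1 μM final, n = 3. Samples taken at 0, 5, 10 and 20 min, quenched in four-fold ice-cold acetonitrile with 0.5 μM chlorpropamide internal standard. Remaining drug quantified by LC-MS/MS (positive-ion SRM).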

[6] = 72-h IC50 values, H727 versus H23, Figure 3B

CC(C)(C)OC(=O)N[C@@H](CC(=O)OCc1ccccc1)C(=O)N[C@@H](CCCCNC(=O)OCc1ccccc1)C(=O)OC(C)(C)C [reversin 121] (Boc-Asp(OBn)-Lys(Cbz)-OtBu)
Restoration of Cfz sensitivity by P-gp inhibitor ([1]; Cfz-resistant RPMI8226, Supporting Information S2): almost completely restored Cfz sensitivity

CCCCCCC(=O)N[C@@H](C)C(=O)N[C@@H](CC(C)C)C(=O)[C@@]1(CO)CO1 [Compound 5, N-((S)-1-((S)-1-((R)-2-(Hydroxymethyl)oxiran-2-yl)-4-methyl-1-oxopentan-2-ylamino)-1-oxopropan-2-yl)heptanamide]
Cytotoxic activity in cancer cell lines relative to UK101 (H727 cells; H23, H727 and Cfz-resistant RPMI8226 cells, MTS, Figure 6B): considerably improved the cytotoxic activity

CCCCCCC(=O)N[C@@H](CO)C(=O)N[C@@H](CC(C)C)C(=O)[C@@]1(COCOCCOC)CO1 [UK102]
Cytotoxic effects in primary MM samples, Btz-resistant versus PI-naïve (primary MM cells): similar

CC(=O)N[C@@H](CSC(=O)[C@]1([C@@H](O)C(C)C)NC(=O)[C@H](C)[C@@H]1O)C(=O)O [lactacystin]
Cytotoxicity in H727 cells compared with H23 cells (H727 cells; [6]): not as effective in H727 cells as in H23 cells

CCCCCCC(=O)N[C@@H](C)C(=O)N[C@@H](CC(C)C)C(=O)[C@@]1(CO[Si](C)(C)C(C)(C)C)CO1 [UK101]
Cytotoxic effects in primary MM samples, Btz-resistant versus PI-naïve (primary MM cells): similar | Inhibition of β5 subunit (CT-L activity), concentration range (β5 subunit): micromolar concentration ranges | Inhibition of β1i subunit, concentration range (β1i subunit): nanomolar concentration ranges

CC(C)C[C@H](NC(=O)[C@H](CCc1ccccc1)NC(=O)CN1CCOCC1)C(=O)N[C@@H](Cc1ccccc1)C(=O)N[C@@H](CC(C)C)C(=O)[C@@]1(COS(C)(=O)=O)CO1 [Compound 12, ((S)-2-((4S,7S,10S,13S)-10-Benzyl-7-isobutyl-15-methyl-1-morpholino-2,5,8, 11-tetraoxo-4-phenethyl-3,6,9, 12-tetraazahexadecanecarbonyl)oxiran-2-yl)methylmethane-sulfonate]
Potency against H727 cells compared with Cfz (H727 cells; Cfz-resistant H727 cells, Figure 7): less potent than Cfz | IC50 against β1i activity compared with Cfz [2]: IC50 values similar to that of Cfz | IC50 against CT-L (β5/β5i) activity compared with Cfz [3]: IC50 values similar to that of Cfz

CC(C)C[C@H](NC(=O)[C@H](Cc1ccccc1)NC(=O)c1cnccn1)B(O)O [Btz, bortezomib]
Cytotoxicity in H727 cells compared with H23 cells (H727 cells; human, 72 h): comparable cytotoxicity in H727 and H23 cells

CC(C)C[C@H](NC(=O)[C@H](CCc1ccccc1)NC(=O)CN1CCOCC1)C(=O)N[C@@H](Cc1ccccc1)C(=O)N[C@@H](CC(C)C)C(=O)[C@@]1(C)CO1 [Cfz, carfilzomib]
Sensitivity of primary MM samples, Btz-relapsed versus PI-naïve patients (primary MM cells; 50 nM, 14 donors, Figure 5A): tended to be less responsive to Cfz | Plasma half-lives [4]: less than 1 h | Increase in IC50 values in Cfz-resistant RPMI8226 cells ([1]; versus parental RPMI8226, 72 h MTS, Figure 4A): greater than 35 fold

CC(C)C[C@H](NC(=O)[C@H](CCc1ccccc1)NC(=O)CN1CCOCC1)C(=O)N[C@@H](Cc1ccccc1)C(=O)N[C@@H](CC(C)C)C(=O)[C@@]1(CO)CO1 [Compound 9, (S)-N-((S)-1-((S)-1-((R)-2-(Hydroxymethyl)oxiran-2-yl)-4-methyl-1-oxopentan-2-ylamino)-1-oxo-3-phenylpropan-2-yl)-4-methyl-2-((S)-2-(2-morpholinoacetamido)-4-phenylbutanamido)-pentanamide]
IC50 against β1i activity compared with Cfz [2]: IC50 values similar to that of Cfz | Improvement in potency as compared to Cfz ([1]; Cfz-resistant RPMI8226 cells, Figure 7): almost three-fold improvement in potency | IC50 against CT-L (β5/β5i) activity compared with Cfz [3]: IC50 values similar to that of Cfz | Metabolic stability compared with Cfz [5]: more stable than Cfz

CC(C)C[C@@H](C=O)NC(=O)[C@H](CC(C)C)NC(=O)[C@H](CC(C)C)NC(=O)OCc1ccccc1 [MG-132] (Cbz-Leu-Leu-Leu-aldehyde)
Cytotoxicity in H727 cells compared with H23 cells (H727 cells; [6]): comparable cytotoxicity in H727 and H23 cells
